Data on three compounds can be found in ChEMBL document CHEMBL3627612, “Hirsutinolide Series Inhibit Stat3 Activity, Alter GCN1, MAP1B, Hsp105, G6PD, Vimentin, TrxR1, and Importin α-2 Expression, and Induce Antitumor Effects against Human Glioma” (J Med Chem, 2015).

As a reminder, the IC50 is the concentration that gives 50% inhibition. Read a low IC50 as inhibition by little substance. As a reminder, the inhibition is the drop in the measured response relative to a control, in per cent.

Calls of active or inactive are those of the source. No cut-off for these calls is given here.

Series [1] can be described thus: Cytotoxicity against mouse NIH/3T3 cells assessed as colony survival at 1 to 5 uM for 72 hrs measured after 1 week by crystal-violet staining based assay. The class given is cell-based. The settings on record: nih3t3, 5 µM. In short, it runs like this: (§1)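 Single-cell seeding at 250 cells per well; cells treated once the next day for 72 h with 0–5 μM compound, then grown until large colonies were visible (NIH3T3 1 week, MDA-MB-231 and U251MG 2 weeks, MCF-7 4 weeks). Colonies stained with crystal violet for 4 h, imaged and counted.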

Series [2] is described as follows: Antiproliferative activity against human U373MG cells for 72 hrs by cyquant assay. The class given is functional, cell-based, U-373MG ATCC. As to conditions: U373 MG. An outline of the steps:
(§2)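 CyQuant proliferation assay after 72 h compound exposure of cultured cells; relative viability normalized to DMSO-treated control; IC50 values derived. Glioma lines grown in RPMI or DMEM with 10% FBS and 1% nonessential amino acids.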

The test system of series [3] is U-251. Put plainly: Effect on SOCS3 expression in human U251MG cells at 5 uM after 0.5 to 24 hrs by immunoblot analysis. The class given is functional, cell-based. An outline of the steps:
(§3)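 U251MG cells treated with 5 μM compound for 0–24 h; whole-cell lysates of equal total protein immunoblotted. Controls were 0.025% DMSO-treated cells. Representative of 2–4 independent determinations.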
On the technique in general: In western blotting, separated proteins are transferred to a membrane and probed.

Series [4] can be described thus: Antiproliferative activity against human Glioma (G22) patient derived xenograft cells at 5 uM after 72 hrs by cyquant assay. The class given is functional, Glioma cell. (Xenograft models place foreign cells or tissue in a host animal.)
The subject of series [5] is U-251. Put plainly: Effect on PTP1B expression in human U251MG cells at 5 uM after 0.5 to 24 hrs by immunoblot analysis. The class given is functional, cell-based. An outline of the steps: as §3
In a further series the test system is Glioma cell. Briefly: Effect on cell morphology in human Glioma (G22) patient derived xenograft cells assessed as cell disaggregation of spheroids at 5 uM for 24 hrs measured after 48 to 96 hrs by inverted fluorescence microscope analysis in presence of matrigel. The series is classed as functional. In short, it runs like this: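 G22 patient-derived xenograft glioma cells seeded at 1,000 cells/well in ultra-low-binding round-bottom wells, grown 48 h into 3D spheroids, then treated once with 5 μM compound or DMSO; matrigel added after 24 h. Spheroids imaged at 5× magnification on an inverted fluorescence microscope every 24 h for up to 120 h.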

Series [6] relates to SF-295. Put plainly: Antiproliferative activity against human SF295 cells at 5 uM for 72 hrs by cyquant assay. The class given is functional, cell-based.
Series [7] deals with Mitogen-activated protein kinase; ERK1/ERK2 (Homo sapiens) (UniProt P27361+P28482). Briefly: Modulation of Erk1/2 phosphorylation in human U251MG cells at 5 uM after 0.5 to 24 hrs by immunoblot analysis. The settings on record: U-251. The class given is cell-based. In short, it runs like this:
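U251MG glioma cells (RPMI or DMEM, 10% FBS, 1% nonessential amino acids) treated with 5 μM compound for 0–24 h; 0.025% DMSO control. Whole-cell lysates of equal total protein immunoblotted for pErk1/2, Erk1/2, pJAK2 and JAK2 with β-actin or GAPDH loading controls. Representative of 2–4 independent determinations.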

For series [8], the target named is T1, Signal transducer and activator of transcription 3 (Homo sapiens, UniProt P40763). Briefly: Binding affinity to Stat3 (unknown origin) by NMR analysis.
Series [9] relates to MDA-MB-231. Briefly: Anticlonogenic activity against human MDA-MB-231 cells for 72 hrs measured after 2 weeks by crystal-violet staining based assay. The class given is functional, cell-based. In short, it runs like this:
as §1

Series [10] has as its system SF-295. Put plainly: Anticlonogenic activity against human SF295 cells for 72 hrs by crystal-violet staining based assay. The class given is functional, cell-based.
The subject of series [11] is U-251. Briefly: Anticlonogenic activity against human U251MG cells for 72 hrs measured after 2 weeks by crystal-violet staining based assay. The series is classed as functional, cell-based. An outline of the steps: as §1
Series [12] addresses T2, Signal transducer and activator of transcription 1 (Mus musculus) (UniProt P42225).
T2 sequence (whole entry): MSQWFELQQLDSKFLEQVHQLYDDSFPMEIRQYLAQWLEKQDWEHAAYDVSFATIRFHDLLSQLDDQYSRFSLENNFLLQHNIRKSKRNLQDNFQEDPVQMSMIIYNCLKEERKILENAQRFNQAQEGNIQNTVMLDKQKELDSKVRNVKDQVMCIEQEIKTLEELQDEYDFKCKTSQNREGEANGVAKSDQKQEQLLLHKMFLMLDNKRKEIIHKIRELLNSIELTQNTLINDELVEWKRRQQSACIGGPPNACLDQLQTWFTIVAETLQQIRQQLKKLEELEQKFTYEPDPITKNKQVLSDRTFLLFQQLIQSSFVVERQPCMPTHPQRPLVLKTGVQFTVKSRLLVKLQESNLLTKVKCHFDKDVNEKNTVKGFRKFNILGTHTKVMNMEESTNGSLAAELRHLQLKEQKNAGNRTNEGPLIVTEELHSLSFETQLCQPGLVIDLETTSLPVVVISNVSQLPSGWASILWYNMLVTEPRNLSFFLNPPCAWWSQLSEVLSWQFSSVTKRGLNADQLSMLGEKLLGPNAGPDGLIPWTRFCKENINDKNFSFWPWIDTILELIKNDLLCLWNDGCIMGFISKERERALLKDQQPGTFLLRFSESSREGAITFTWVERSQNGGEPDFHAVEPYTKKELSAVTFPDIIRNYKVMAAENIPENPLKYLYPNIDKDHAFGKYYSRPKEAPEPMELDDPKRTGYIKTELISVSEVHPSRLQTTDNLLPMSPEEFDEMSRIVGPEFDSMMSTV
Put plainly: Inhibition of Stat1 dimer DNA binding activity in EGF-stimulated mouse NIH3T3 nuclear extract expressing human EGFR at 5 uM preincubated for 30 mins followed by addition of radiolabeled probe hSIE for 30 mins by EMSA. Background: In EMSA bound probe runs differently from free probe, usually more slowly.

The nature of series [13]: Antiproliferative activity against human U251MG cells at 5 uM for 72 hrs by cyquant assay. The class given is functional. As to conditions: U-251, 72 h. An outline of the steps:
as §2

The test system of series [14] is MDA-MB-231. Briefly: Antiproliferative activity against human MDA-MB-231 cells at 5 uM for 72 hrs by cyquant assay. The series is classed as functional, cell-based.
Series [15] deals with U-251. Briefly: Cytotoxicity against human U251MG cells at 2.5 to 5 uM after 19 hrs. The series is classed as functional, cell-based.
A short description of series [16]: Antiproliferative activity against human Glioma (G10) patient derived xenograft cells at 5 uM after 72 hrs by cyquant assay. The class given is functional, Glioma cell.
In a further series the test system is NIH3T3. Briefly: Inhibition of Stat5 dimer DNA binding activity in EGF-stimulated mouse NIH3T3 nuclear extract expressing human EGFR at 5 uM preincubated for 30 mins followed by addition of radiolabeled probe MGFe for 30 mins by EMSA. The series is classed as cell-free.
In series [17] the target is T1, Signal transducer and activator of transcription 3. Briefly: Inhibition of Stat3 dimer DNA binding activity in human U251MG cells nuclear extract at 5 uM after 0.5 to 24 hrs by EMSA using radiolabeled probe hSIE. The class given is cell-based. The settings on record: U-251. In short, it runs like this:
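Sub-confluent U251MG or U373MG cells treated with compound (5 μM for 0–24 h, or 0–5 μM for 1.5 h). Stat3:DNA bands scanned, quantified and plotted against concentration to derive IC50. Controls were 0.025% DMSO.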

Series [18] has the same target. Put plainly: Inhibition of Stat3 activity in human glioma (G22) patient-derived mouse xenograft cells assessed as phosphorylated Stat3 level at 5 uM after 24 hrs by immunoblot analysis. An outline of the steps: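 Cultured G22 glioma patient-derived mouse xenograft cells (DMEM, 5–10% heat-inactivated FBS) treated with 5 μM compound for 0–24 h. Whole-cell lysates immunoblotted for pStat3, Stat3, GAPDH.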

Series [19] concerns the target Signal transducer and activator of transcription 3 (Mus musculus) (UniProt P42227). Briefly: Inhibition of Stat3 dimer DNA binding activity in EGF-stimulated mouse NIH3T3 nuclear extract expressing human EGFR assessed as residual activity at 5 uM preincubated for 30 mins followed by addition of radiolabeled probe hSIE for 30 mins by EMSA.

T1 sequence (P40763 whole entry): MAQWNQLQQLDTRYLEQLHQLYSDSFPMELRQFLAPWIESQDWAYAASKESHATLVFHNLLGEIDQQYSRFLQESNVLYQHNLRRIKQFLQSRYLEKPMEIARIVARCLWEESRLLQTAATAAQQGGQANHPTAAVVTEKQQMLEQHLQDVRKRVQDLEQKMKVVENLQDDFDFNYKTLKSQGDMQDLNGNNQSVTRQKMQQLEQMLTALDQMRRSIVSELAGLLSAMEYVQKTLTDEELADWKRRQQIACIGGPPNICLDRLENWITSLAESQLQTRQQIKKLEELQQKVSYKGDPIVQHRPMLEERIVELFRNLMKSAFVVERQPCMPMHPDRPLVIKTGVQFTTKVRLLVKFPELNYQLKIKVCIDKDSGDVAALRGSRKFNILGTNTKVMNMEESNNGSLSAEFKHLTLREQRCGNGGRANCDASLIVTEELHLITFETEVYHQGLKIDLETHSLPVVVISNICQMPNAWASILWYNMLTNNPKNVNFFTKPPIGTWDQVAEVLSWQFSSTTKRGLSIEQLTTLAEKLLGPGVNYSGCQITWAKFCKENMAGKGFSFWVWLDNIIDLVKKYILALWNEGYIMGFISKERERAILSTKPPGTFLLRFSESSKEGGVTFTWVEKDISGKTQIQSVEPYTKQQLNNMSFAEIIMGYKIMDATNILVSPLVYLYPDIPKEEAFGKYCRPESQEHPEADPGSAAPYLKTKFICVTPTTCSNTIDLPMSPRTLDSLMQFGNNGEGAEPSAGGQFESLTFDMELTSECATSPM
Chain of Signal transducer and activator of transcription 3 (Mus musculus) (P42227 whole entry): as the sequence (P40763 whole entry) above, with E760D counted along it
Chain of Mitogen-activated protein kinase; ERK1/ERK2 (Homo sapiens) (P27361 whole entry, looked up): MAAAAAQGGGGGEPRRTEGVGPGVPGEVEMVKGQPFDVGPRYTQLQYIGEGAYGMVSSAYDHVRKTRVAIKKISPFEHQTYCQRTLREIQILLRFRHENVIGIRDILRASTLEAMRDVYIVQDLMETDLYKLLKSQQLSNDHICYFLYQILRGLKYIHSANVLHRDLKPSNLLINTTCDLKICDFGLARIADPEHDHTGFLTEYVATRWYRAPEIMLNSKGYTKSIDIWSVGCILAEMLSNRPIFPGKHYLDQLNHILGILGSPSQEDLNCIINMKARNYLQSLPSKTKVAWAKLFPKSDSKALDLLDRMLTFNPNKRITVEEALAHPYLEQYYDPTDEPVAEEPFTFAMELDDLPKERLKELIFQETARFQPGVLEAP
Chain of Mitogen-activated protein kinase; ERK1/ERK2 (Homo sapiens) (P28482 whole entry, looked up): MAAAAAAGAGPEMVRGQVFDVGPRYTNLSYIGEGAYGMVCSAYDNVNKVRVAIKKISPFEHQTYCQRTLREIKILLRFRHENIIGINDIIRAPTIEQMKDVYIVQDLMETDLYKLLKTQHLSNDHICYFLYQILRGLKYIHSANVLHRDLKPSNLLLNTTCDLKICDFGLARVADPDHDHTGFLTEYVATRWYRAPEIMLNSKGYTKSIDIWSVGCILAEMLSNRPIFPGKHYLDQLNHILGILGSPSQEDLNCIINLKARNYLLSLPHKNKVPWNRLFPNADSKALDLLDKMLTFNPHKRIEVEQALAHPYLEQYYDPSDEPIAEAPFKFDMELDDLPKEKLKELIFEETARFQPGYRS

Turning to `C/C=C(\C)C(=O)O[C@H]1C[C@@H](C)[C@]2(OC)CC[C@](C)(/C=C3/OC(=O)C(COC(C)=O)=C31)O2`, the Activity entry in series [1] is “Toxic”; in series [8] it was “Dose-dependent effect”; in the series on MDA-MB-231 [9], “Dose-dependent effect”; with SF-295 [10], “Dose-dependent effect”; in the series with U-251 [11] it was “Dose-dependent effect”; in [19] it was 31%. In series [2], the IC50 worked out at 6.6 µM. Further, the result (with U-251 [3]; in the series on U-251 [5]; in series [7]; in the series on U-251 [15]) was inactive. Further, the “inhibition (INH)” value in [4] and in [16] was 45% throughout. The result in the series on Glioma cell was Active. Moreover, the inhibition entry (in the series on SF-295 [6]; in series [12]; in the series with NIH3T3; in [18]) was “inactive” each time. This compound also registered an inhibition at 5 µM in series [13] of 90%. For the same compound, the inhibition entry (in the series on MDA-MB-231 [14]; in series [17]) was “Active” each time.

In the case of `C/C=C(\C)C(=O)OCC1=C2/C(=C\[C@@]3(C)CC[C@](O)(O3)[C@H](C)C[C@@H]2O)OC1=O`, the Activity entry in [1] is “Toxic”; in [8] it was “Dose-dependent effect”; with MDA-MB-231 [9], “Dose-dependent effect”; in the series with SF-295 [10], “Dose-dependent effect”; in the series on U-251 [11] it was “Dose-dependent effect”; in series [19], 8%. Besides, the IC50 in [2] stood at 6.5 µM. In addition, the result (with U-251 [3]; in the series on U-251 [5]; in series [7]; in the series on U-251 [15]) was inactive. The “inhibition (INH)” value in series [4] and in series [16] was 45% in each case. Moreover, the result in the series on Glioma cell was Active. In addition, the inhibition entry (with SF-295 [6]; in the series on MDA-MB-231 [14]; in series [17]) was “Active” throughout. Besides, the inhibition entry (in series [12]; in the series with NIH3T3; in [18]) was “inactive” each time. The compound further yielded an inhibition at 5 µM in series [13] of 90%.

Take `C/C=C(\C)C(=O)O[C@H]1C[C@@H](C)[C@]2(O)CC[C@](C)(/C=C3/OC(=O)C(COC(C)=O)=C31)O2`: the Activity entry was “Toxic” in [1]; “Dose-dependent effect” in series [8]; “Dose-dependent effect” with MDA-MB-231 [9]; “Dose-dependent effect” in the series with SF-295 [10]; “Dose-dependent effect” in the series with U-251 [11]; 49% in series [19]. For the same compound, the IC50 in series [2] is 3.5 µM. The outcome (in the series with U-251 [3]; with U-251 [5]; in series [7]; with U-251 [15]) was inactive. In addition, the “inhibition (INH)” value in [4] and in series [16] was 45% throughout. In the series on Glioma cell, the result was Active. Also, the inhibition result (in the series with SF-295 [6]; with MDA-MB-231 [14]; in series [17]) was “Active” in each case. The inhibition entry (in series [12]; in the series on NIH3T3; in series [18]) was “inactive” in each case. In series [13], this compound had an inhibition at 5 µM of 90%.
